The values below come from ChEMBL document CHEMBL1127424, “7-azetidinylquinolones as antibacterial agents. 2. Synthesis and biological activity of 7-(2,3-disubstituted-1-azetidinyl)-4-oxoquinoline- and -1,8-naphthyridine-3-carboxylic acids. Properties and structure-activity relationships of quinolones with an azetidine moiety” (J Med Chem, 1994).

Converted amounts (≈) assume the structure as drawn.

Usually MIC stands for the lowest concentration that inhibits growth of the organism. High values mean a less susceptible organism, low ones a more susceptible organism.

The nature of data set [1]: HPLC capacity factor (k'). The data set is classed as ADME. In a few lines: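 Ion-pair reversed-phase HPLC on ODS-2 (10 μm) at 45 °C. Mobile phase: 10 mM sodium heptanesulfonate plus 50 mM KH2PO4 (pH 3.5)–methanol 45:55, 1 mL/min. Samples at 100 μg/mL in DMF, injected in duplicate, UV 280 nm. k' = (tR − t0)/t0.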
The next data set has as its system Bacillus subtilis. Put plainly: In vitro minimum inhibitory concentration for Bacillus subtilis ATCC 6633. The data set is classed as functional. The method in brief: (§1)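 Serial 2-fold agar dilution in Mueller Hinton medium, run alongside a reference quinolone. Inoculum adjusted to 10⁸ cfu/mL; compound range 0.007–16 μg/mL.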
A further data set relates to Proteus vulgaris. In words: In vitro minimum inhibitory concentration for Proteus vulgaris ATCC 8427. The data set is classed as functional. The method in brief: as §1
Another data set has as its system Enterobacter cloacae. Put plainly: In vitro minimum inhibitory concentration for Enterobacter cloacae ATCC 23355. The data set is classed as functional.
In a further data set the test system is Pseudomonas aeruginosa. In words: In vitro minimum inhibitory concentration for Pseudomonas aeruginosa ATCC 10145. The format is functional. The method in brief:
as §1

In a further data set the test system is Escherichia coli. In words: In vitro minimum inhibitory concentration for Escherichia coli ATCC 10799. The data set is classed as functional. The method in brief: as §1
Data set [2] concerns Staphylococcus epidermidis. In words: In vitro minimum inhibitory concentration for Staphylococcus epidermidis ATCC 155-1. The format is functional. The method in brief:
as §1

The subject of the next data set is Klebsiella pneumoniae. In words: In vitro minimum inhibitory concentration to inhibit Klebsiella pneumoniae ATCC 10031. The data set is classed as functional. The method in brief: as §1
A further data set relates to Staphylococcus aureus. Put plainly: In vitro minimum inhibitory concentration for Staphylococcus aureus ATCC 25178. The format is functional. In a few lines: as §1
For the next data set, the system named is Bacillus cereus. In words: In vitro minimum inhibitory concentration for Bacillus cereus ATCC 11778. The data set is classed as functional. The method in brief: as §1
In the next data set the test system is Morganella morganii. In words: In vitro minimum inhibitory concentration for Morganella morganii ATCC 8019. The data set is classed as functional. In a few lines: as §1
For another data set, the system named is Enterococcus faecalis. In words: In vitro minimum inhibitory concentration for Streptococcus faecalis ATCC 10541. The data set is classed as functional. The method in brief:
as §1

For the compound `CCn1cc(C(=O)O)c(=O)c2cc(F)c(N3CC(C)(N)C3)nc21`, the “Log k'” value in data set [1] is -0.2296.

`C[C@H]1[C@H](N)CN1c1cc2c(cc1F)c(=O)c(C(=O)O)cn2CCF`: the MIC against Bacillus subtilis worked out at 0.25 µg/mL (≈ 0.741 µM); in the data set with Proteus vulgaris, 1 µg/mL (≈ 2.96 µM); against Enterobacter cloacae, 0.12 µg/mL (≈ 0.356 µM); against Pseudomonas aeruginosa it was 2 µg/mL (≈ 5.93 µM); against Escherichia coli, 0.25 µg/mL (≈ 0.741 µM); in data set [2], 1 µg/mL (≈ 2.96 µM). The MIC worked out at 0.12 µg/mL (≈ 0.356 µM) in the data set on Klebsiella pneumoniae; 1 µg/mL (≈ 2.96 µM) with Staphylococcus aureus; 1 µg/mL (≈ 2.96 µM) in the data set with Bacillus cereus; 0.12 µg/mL (≈ 0.356 µM) in the data set with Morganella morganii; 2 µg/mL (≈ 5.93 µM) in the data set with Enterococcus faecalis. For the same compound, the “Log k'” value in [1] is -0.1459.

On to `CC1(N)CN(c2c(F)c(N)c3c(=O)c(C(=O)O)cn(-c4ccc(F)cc4F)c3c2F)C1`, for which, in data set [1], the “Log k'” value is given as 0.3189.

With `CC1(N)CN(c2c(F)cc3c(=O)c(C(=O)O)cn(CCF)c3c2F)C1`, in data set [1], the “Log k'” value is -0.1871.

`CNC1(C)CN(c2nc3c(cc2F)c(=O)c(C(=O)O)cn3C(C)(C)C)C1`: in data set [1], the “Log k'” value was found to be 0.2107.

Regarding `CC1(O)CN(c2c(F)cc3c(=O)c(C(=O)O)cn(C4CC4)c3c2F)C1`, in data set [1], the “Log k'” value came to 0.5451.

On to `CN(C)C1CN(c2nc3c(cc2F)c(=O)c(C(=O)O)cn3C2CC2)C1`, for which the “Log k'” value in data set [1] is 0.464.

`CNC1CN(c2c(F)cc3c(=O)c(C(=O)O)cn(C4CC4)c3c2Cl)C1`: the “Log k'” value in [1] was 0.115.

Consider `CCC1(O)CN(c2cc3c(cc2F)c(=O)c(C(=O)O)cn3C2CC2)C1`, for which, in data set [1], the “Log k'” value is recorded as 0.6222.

For the compound `C[C@H]1[C@H](N)CN1c1nc2c(cc1F)c(=O)c(C(=O)O)cn2CCF`, the MIC with Bacillus subtilis turned out to be 0.12 µg/mL (≈ 0.355 µM); in the data set with Proteus vulgaris it was 0.5 µg/mL (≈ 1.48 µM); with Enterobacter cloacae, 0.06 µg/mL (≈ 0.177 µM); with Pseudomonas aeruginosa, 2 µg/mL (≈ 5.91 µM); against Escherichia coli, 0.12 µg/mL (≈ 0.355 µM); in data set [2] it was 0.5 µg/mL (≈ 1.48 µM). Besides, the minimum inhibitory concentration (MIC) with Klebsiella pneumoniae stood at 0.06 µg/mL (≈ 0.177 µM); in the data set with Staphylococcus aureus it was 1 µg/mL (≈ 2.96 µM); in the data set with Bacillus cereus it was 0.5 µg/mL (≈ 1.48 µM); against Morganella morganii, 0.06 µg/mL (≈ 0.177 µM); in the data set with Enterococcus faecalis it was 4 µg/mL (≈ 11.8 µM). In addition, in data set [1], the “Log k'” value was -0.2166.

Turning to `CCn1cc(C(=O)O)c(=O)c2cc(F)c(N3C[C@@H](N)[C@@H]3C)c(Cl)c21`, the minimal inhibitory concentration (MIC) with Bacillus subtilis amounted to 0.03 µg/mL (≈ 0.0848 µM); with Proteus vulgaris, 0.25 µg/mL (≈ 0.707 µM); against Enterobacter cloacae, 0.06 µg/mL (≈ 0.17 µM); with Escherichia coli, 0.06 µg/mL (≈ 0.17 µM); in data set [2], 0.12 µg/mL (≈ 0.339 µM); in the data set on Klebsiella pneumoniae, 0.03 µg/mL (≈ 0.0848 µM). Further, the MIC against Staphylococcus aureus stood at 0.12 µg/mL (≈ 0.339 µM); with Bacillus cereus, 0.12 µg/mL (≈ 0.339 µM); against Morganella morganii, 0.03 µg/mL (≈ 0.0848 µM); with Enterococcus faecalis it was 0.5 µg/mL (≈ 1.41 µM). The “Log k'” value in data set [1] is recorded as 0.16.

In the case of `CC1(N)CN(c2nc3c(cc2F)c(=O)c(C(=O)O)cn3C(C)(C)C)C1`, the “Log k'” value in [1] is on record as 0.0128.

Regarding `CC1(CN)CN(c2c(F)cc3c(=O)c(C(=O)O)cn(C4CC4)c3c2F)C1`, the “Log k'” value in data set [1] was -0.0438.

As to `CC1(N)CN(c2nc3c(cc2F)c(=O)c(C(=O)O)cn3-c2ccc(F)cc2F)C1`, the “Log k'” value in [1] came to 0.0792.

For the compound `NCC1CN(c2c(F)cc3c(=O)c(C(=O)O)cn(C4CC4)c3c2F)C1`, the “Log k'” value in [1] is listed as -0.196.

`CC1(N)CN(c2cc3c(cc2F)c(=O)c(C(=O)O)cn3-c2ccc(F)cc2F)C1`: the “Log k'” value in data set [1] is 0.0969.

In the case of `O=C(O)c1cn(C2CC2)c2c(F)c(N3CCC3)c(F)cc2c1=O`, in [1], the “Log k'” value was found to be 0.9074.

For `CCn1cc(C(=O)O)c(=O)c2cc(F)c(N3CC(C)(N)C3)cc21`, in data set [1], the “Log k'” value is -0.1805.

On to `NC1CN(c2nc3c(cc2F)c(=O)c(C(=O)O)cn3-c2ccc(F)cc2F)C1`, for which, in data set [1], the “Log k'” value stood at 0.0063.

On to `NC1CN(c2c(F)cc3c(=O)c(C(=O)O)cn(-c4ccc(F)cc4F)c3c2Cl)C1`, for which the “Log k'” value in [1] is 0.128.

For `CC1(N)CN(c2c(F)cc3c(=O)c(C(=O)O)cn(C(C)(C)C)c3c2F)C1`, in data set [1], the “Log k'” value was 0.1751.

Turning to `CNC1(C)CN(c2cc3c(cc2F)c(=O)c(C(=O)O)cn3C(C)(C)C)C1`, the “Log k'” value in [1] is given as 0.303.

On to `CCn1cc(C(=O)O)c(=O)c2cc(F)c(N3CC(C)(N)C3)c(Cl)c21`, for which the “Log k'” value in data set [1] turned out to be 0.121.

Consider `CCn1cc(C(=O)O)c(=O)c2cc(F)c(N3CC(C)(N)C3)c(F)c21`, for which, in data set [1], the “Log k'” value is reported as -0.0757.

On to `CC1(N)CN(c2cc3c(cc2F)c(=O)c(C(=O)O)cn3C(C)(C)C)C1`, for which the “Log k'” value in data set [1] is 0.0294.

`CCn1cc(C(=O)O)c(=O)c2c(N)c(F)c(N3CC(N)C3)c(F)c21`: the “Log k'” value in data set [1] is -0.1033.

On to `Nc1c(F)c(N2CC(N)C2)c(F)c2c1c(=O)c(C(=O)O)cn2-c1ccc(F)cc1F`, for which the “Log k'” value in data set [1] is 0.1424.
